Assay [1] is described as follows: RPL19A-GFP modulators, yeast TOR pathway, confirmation, cell-based, S. cerevisiae, flow cytometry, cherry picks, mother/daughter gates (AID 2270;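 active = GFP response below 50% of the DMSO control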). Particulars: S. cerevisiae RPL19A-GFP strain, 3 h, at 10 µM, stronger effect = lower value, 100 = same GFP as DMSO wells. (In general: A flow cytometer gives signals particle by particle.)
Assay [2] is described as follows: LAP4-GFP expression modulators in yeast, confirmation, cell-based, cherry picks, flow cytometry, mother/daughter gates (AID 2271;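 active = GFP response above 150% of the DMSO control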;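 note: ratio of sample to DMSO plate mean so 100% equals DMSO level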). Particulars: S. cerevisiae LAP4-GFP strain, 3 h, at 10 µM, stronger effect = higher value, 100 means same as DMSO control. The method in brief:
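Measured by: GFP by flow cytometry. Test system: GFP-fusion yeast strain. Input: yeast cells seeded at OD600 of 0.2. Timing: 30 °C, 3 h compound incubation, rotating. Buffer or medium: synthetic complete medium for yeast. Benchmarks: DMSO-only negative wells, rapamycin 400 ng/mL positive wells. Compound: 10 µM single dose.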

Assay [3] can be described thus: modulators of MEP2-GFP levels in yeast, confirmation, S. cerevisiae, flow cytometry GFP, cherry picks (AID 2272;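 active = GFP response above 150% of the DMSO control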;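 note: ratio of well signal to plate DMSO mean so 100% equals DMSO level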). Particulars: S. cerevisiae MEP2-GFP strain, 3 h, at 10 µM, stronger effect = higher value.
Assay [4] can be described thus: AGP1-GFP expression modulators, hit retest, confirmation, cell-based, flow cytometry, S. cerevisiae, cherry picks (AID 2273).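 Note: median GFP channel fluorescence over the whole cell population gate.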 The settings on record: S. cerevisiae AGP1-GFP strain, 3 h, at 10 µM.
Assay [5] can be described thus: modulators of CIT2-GFP expression in yeast, confirmation, S. cerevisiae, GFP fusion, cherry picks, mother/daughter gates (AID 2274). The settings on record: S. cerevisiae CIT2-GFP strain, flow cytometry, 3 h, at 10 µM, stronger effect = higher value.
[6] abbreviates: measured here: daughter cell gate.
The mark [7] stands for this setting: measured here: mother cell gate.
The mark [8] stands for this setting: measured here: daughter cell gate response.
Setting [9] is: measured here: mother cell gate response.

Active and inactive are the calls of the source.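 Rule for the calls, unless noted: active = GFP response above 150% of the DMSO level; inconclusive = fewer than 70 events counted for a yeast strain; inactive = the rest.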

As for `Cc1ccc(NCN2C(=O)C3C4C=CC(C4)C3C2=O)cc1` (stereo not drawn), the GFP response vs DMSO in assay [1] is 96.4% (inactive); in assay [1] (setting [6]), 97%; in assay [1] (setting [7]), 98.1%; in assay [3] it was 97.5% (inactive). The GFP response relative to DMSO was 95.3% (inactive) in assay [2], 93.6% in assay [2] (setting [8]) and 96.5% in assay [2] (setting [9]). Besides, the GFP response, % of DMSO in assay [4] is 98.4% (inactive); in assay [5], 102% (inactive); in assay [5] (setting [6]) it was 102%; in assay [5] (setting [7]), 100%.
`CCOC(=O)C1CCCN(C(=O)c2ccc(-c3ccc([N+](=O)[O-])cc3)o2)C1` (stereo not drawn): the GFP response vs DMSO in assay [1] is 99.8% (inactive); in assay [1] (setting [6]), 100%; in assay [1] (setting [7]), 98.4%; in assay [3], 103% (inactive). Further, the figures for the GFP response relative to DMSO in assay [2], in assay [2] (setting [8]) and in assay [2] (setting [9]) were 101% (inactive), 101% and 101%, respectively. In addition, the GFP response, % of DMSO in assay [4] was 99.3% (inactive); in assay [5] it was 100% (inactive); in assay [5] (setting [6]), 97.6%; in assay [5] (setting [7]), 102%.
For the compound `Cc1cc(NCCCN2CCOCC2)n2ncc(-c3ccccc3)c2n1`, the GFP response vs DMSO in assay [1] is 99.3% (inactive); in assay [1] (setting [6]), 98.1%; in assay [1] (setting [7]), 99.6%; in assay [3], 102% (inactive). Also, the values for the GFP response relative to DMSO in assay [2], in assay [2] (setting [8]) and in assay [2] (setting [9]) were 96.2% (inactive), 95.6% and 98.3%, respectively. Moreover, the GFP response, % of DMSO was 102% (inactive) in assay [4], 95.2% (inactive) in assay [5], 98.1% in assay [5] (setting [6]) and 93.4% in assay [5] (setting [7]).
On to `CCCC(=O)c1ccc(N2CCN(C(=O)c3ccc(Br)cc3)CC2)c(F)c1`, for which the GFP response vs DMSO in assay [1] is 101% (inactive); in assay [1] (setting [6]), 95.9%; in assay [1] (setting [7]) it was 94%; in assay [3], 102% (inactive). For the same compound, the values for the GFP response relative to DMSO in assay [2], in assay [2] (setting [8]) and in assay [2] (setting [9]) were 102% (inactive), 99.2% and 99.3%, respectively. For the same compound, the GFP response, % of DMSO in assay [4] was 100% (inactive); in assay [5], 105% (inactive); in assay [5] (setting [6]), 105%; in assay [5] (setting [7]) it was 99.7%.
For `COc1ccc(N2C(=O)C(Cl)=C(Nc3ccccc3OC)C2=O)cc1`, the GFP response vs DMSO in assay [1] is 101% (inactive); in assay [1] (setting [6]) it was 98.4%; in assay [1] (setting [7]) it was 102%; in assay [3] it was 105% (inactive). Besides, the GFP response relative to DMSO was 98.2% (inactive) in assay [2], 94.2% in assay [2] (setting [8]) and 98.4% in assay [2] (setting [9]). Moreover, the GFP response, % of DMSO in assay [4] was 98% (inactive); in assay [5], 97.3% (inactive); in assay [5] (setting [6]), 97.4%; in assay [5] (setting [7]), 98.1%.
Take `CCOC(=O)CSC1=NC(=O)/C(=C/c2ccc(OC)cc2)S1`: the GFP response vs DMSO was 100% (inactive) in assay [1], 92.5% in assay [1] (setting [6]), 98.2% in assay [1] (setting [7]) and 103% (inactive) in assay [3]. Moreover, the figures for the GFP response relative to DMSO in assay [2], in assay [2] (setting [8]) and in assay [2] (setting [9]) were 154% (active), 139% and 159%, respectively. Moreover, the GFP response, % of DMSO in assay [4] is 102% (inactive); in assay [5] it was 79.7% (inactive); in assay [5] (setting [6]) it was 79.4%; in assay [5] (setting [7]) it was 71.8%.
For the compound `O=c1[nH]n(Cc2ccccc2)c2ccccc12`, the GFP response vs DMSO in assay [1] is 97.6% (inactive); in assay [1] (setting [6]), 97.8%; in assay [1] (setting [7]) it was 97.8%; in assay [3], 102% (inactive). Also, the GFP response relative to DMSO is 103% (inactive) in assay [2], 102% in assay [2] (setting [8]) and 103% in assay [2] (setting [9]). Also, the GFP response, % of DMSO in assay [4] is 98.7% (inactive); in assay [5], 96.4% (inactive); in assay [5] (setting [6]) it was 96.4%; in assay [5] (setting [7]) it was 94.5%.
With `CN(C)c1ccc(/C=C/c2cc[n+](C)cc2)cc1`, the GFP response vs DMSO in assay [1] was 111% (inactive); in assay [1] (setting [6]) it was 109%; in assay [1] (setting [7]), 109%; in assay [3] it was 215% (active). Besides, the GFP response relative to DMSO in assay [2] was 160% (active); in assay [2] (setting [8]), 168%; in assay [2] (setting [9]) it was 159%. Besides, the GFP response, % of DMSO in assay [4] is 109% (inactive); in assay [5], 149% (inactive); in assay [5] (setting [6]), 129%; in assay [5] (setting [7]) it was 134%.
Regarding `COc1ccccc1C1CC(c2c(-c3ccccc3)c3cc(Cl)ccc3[nH]c2=O)=NN1S(C)(=O)=O` (stereo not drawn), the GFP response vs DMSO was 97.6% (inactive) in assay [1], 98.9% in assay [1] (setting [6]), 97.4% in assay [1] (setting [7]) and 119% (inactive) in assay [3]. Moreover, the GFP response relative to DMSO is 106% (inactive) in assay [2], 107% in assay [2] (setting [8]) and 105% in assay [2] (setting [9]). Moreover, the GFP response, % of DMSO in assay [4] was 96.4% (inactive); in assay [5], 113% (inactive); in assay [5] (setting [6]), 112%; in assay [5] (setting [7]) it was 112%.
With `CCC(=O)Oc1oc(-c2ccccc2)nc1C=Nc1ccc(C)cc1`, the GFP response vs DMSO in assay [1] is 103% (inactive); in assay [1] (setting [6]) it was 103%; in assay [1] (setting [7]), 103%; in assay [3], 126% (inactive). Besides, the GFP response relative to DMSO in assay [2] was 111% (inactive); in assay [2] (setting [8]), 113%; in assay [2] (setting [9]) it was 113%. Moreover, the GFP response, % of DMSO in assay [4] was 102% (inactive); in assay [5], 108% (inactive); in assay [5] (setting [6]) it was 110%; in assay [5] (setting [7]), 109%.
Regarding `COc1ccc(CC2=CC(=O)c3ccccc3C2=O)cc1`, the GFP response vs DMSO in assay [1] is 99.7% (inactive); in assay [1] (setting [6]), 99.3%; in assay [1] (setting [7]), 99.3%; in assay [3] it was 104% (inactive). The GFP response relative to DMSO in assay [2] was 101% (inactive); in assay [2] (setting [8]), 99.3%; in assay [2] (setting [9]), 102%. Further, the GFP response, % of DMSO in assay [4] was 94.5% (inactive); in assay [5], 96.4% (inactive); in assay [5] (setting [6]) it was 96.4%; in assay [5] (setting [7]), 94.5%.
As to `COc1ccc(C2CC(c3c(-c4ccccc4)c4cc(Cl)ccc4[nH]c3=O)=NN2S(C)(=O)=O)cc1OC` (stereo not drawn), the GFP response vs DMSO in assay [1] is 99.6% (inactive); in assay [1] (setting [6]), 101%; in assay [1] (setting [7]), 98.5%; in assay [3], 96.2% (inactive). Besides, the GFP response relative to DMSO was 91.5% (inactive) in assay [2], 92.8% in assay [2] (setting [8]) and 89.7% in assay [2] (setting [9]). Further, the GFP response, % of DMSO in assay [4] was 98.3% (inactive); in assay [5] it was 99.7% (inactive); in assay [5] (setting [6]), 99.1%; in assay [5] (setting [7]), 98.5%.
With `CCOC(=O)c1ccccc1NC(=O)c1c(O)c2ccccc2n(CC)c1=O`, the GFP response vs DMSO in assay [1] was 95.6% (inactive); in assay [1] (setting [6]), 96.9%; in assay [1] (setting [7]), 96.2%; in assay [3], 102% (inactive). Also, the GFP response relative to DMSO was 101% (inactive) in assay [2], 102% in assay [2] (setting [8]) and 98.3% in assay [2] (setting [9]). For the same compound, the GFP response, % of DMSO in assay [4] is 93.7% (inactive); in assay [5] it was 98.3% (inactive); in assay [5] (setting [6]) it was 99.1%; in assay [5] (setting [7]), 97.3%.

The values above are taken from PubChem BioAssay.
